PAFAH2 FP inh: inhibitors of human PAFAH2; 0.99% of 340,000 active; AID 492956; inhibition, % at 3.39 µM; recombinant PAFAH2, FP-rhodamine activity probe, fluorescence polarization;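 active = inhibition above the mean over all tested compounds plus 3 SD, cut at about 30% in these data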;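 also: inhibitors block probe labeling of enzyme so polarization drops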
GRIN3A LBD mod: modulators (binders) of human NR3A ligand-binding domain | Tm shift relative to glycine control, % at 25 µM | NR3A LBD differential scanning fluorimetry, Tm shift; 0% = protein alone, 100% = glycine-bound protein | AID 1259313 | 2.5% of 340,000 active;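 active = melting temperature shift of at least 10% of the positive control shift, at one fixed dose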
UCH37 inh: blocks the human deubiquitinase UCH37. AID 588478. inhibition, % (test concentration not listed). Q9Y5K5. 0.33% of 330,000 active. purified proteasome/UCH37, Ub-AMC cleavage fluorescence;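 active = mean inhibition over replicate wells above about 20%, limit read from the data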
Target sequence (Q9Y5K5 whole entry, looked up): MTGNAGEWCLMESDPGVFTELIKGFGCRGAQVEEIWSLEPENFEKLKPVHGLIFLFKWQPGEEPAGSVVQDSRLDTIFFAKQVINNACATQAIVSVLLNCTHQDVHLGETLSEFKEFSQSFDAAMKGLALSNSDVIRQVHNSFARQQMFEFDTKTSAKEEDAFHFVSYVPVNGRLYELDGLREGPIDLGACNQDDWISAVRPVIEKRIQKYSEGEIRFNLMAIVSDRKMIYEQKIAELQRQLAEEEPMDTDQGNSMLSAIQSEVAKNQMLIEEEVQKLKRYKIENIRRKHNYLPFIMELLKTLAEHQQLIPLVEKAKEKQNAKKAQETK
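Test system – human UCH37 enzyme supplied as purified proteasome complex · Incubation – 30 min preincubation with enzyme, 25 min cleavage at room temperature · Detection – AMC fluorescence from Ub-AMC cleavage, excitation 355 nm, emission 460 nm · Benchmarks – no-proteasome wells (full inhibition) and compound-free wells (no inhibition)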
PAFAH1B3 FP inh: PAFAH1B3 (human) inhibition; inhibition, % at 3.39 µM; recombinant PAFAH1B3, FP-rhodamine probe, fluorescence polarization; Q15102; 0.28% of 340,000 active;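 active = inhibition above the screen-wide average of all tested compounds plus 3 SD, cut at about 25% in these data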
PAFAH1B2 FP inh: inhibitors of human PAFAH1B2; recombinant PAFAH1B2, FP-rhodamine activity probe, fluorescence polarization; inhibition, % at 3.39 µM; 1.2% of 340,000 active; AID 492953;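 active = inhibition above the mean of all tested compounds plus 3 SD, cut at about 24% in these data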
Target sequence (P68402 whole entry, looked up): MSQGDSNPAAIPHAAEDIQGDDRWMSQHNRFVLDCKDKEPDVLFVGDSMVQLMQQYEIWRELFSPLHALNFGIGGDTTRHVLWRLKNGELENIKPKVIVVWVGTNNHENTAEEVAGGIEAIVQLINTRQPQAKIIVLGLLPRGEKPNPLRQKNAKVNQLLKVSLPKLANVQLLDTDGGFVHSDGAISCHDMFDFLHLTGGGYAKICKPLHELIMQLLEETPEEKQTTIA
pPAFAH FP inh: inhibitors of human plasma PAF acetylhydrolase (pPAFAH); inhibition, % at 3.39 µM; recombinant pPAFAH, FP-rhodamine probe fluorescence polarization; 1.5% of 330,000 active; Q13093;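 active = inhibition above the mean inhibition across the screen plus 3 SD, cut at about 25% in these data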;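 also: inhibitors block binding of the rhodamine activity-based probe so polarization drops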
Numbers stand for hits; – = inactive; · = no result given. Only some compounds are listed: those with a hit (about 4.8% of all), similar ones and a draw of the others.

SMILES	PAFAH2 FP inh	GRIN3A LBD mod	UCH37 inh	PAFAH1B3 FP inh	PAFAH1B2 FP inh	pPAFAH FP inh
CC(=O)Nc1ccc(NC(=O)Nc2cccc3ccccc23)cc1	–	–	–	–	–	–
O=C1c2cccc3c(O)ccc(c23)C(=O)N1c1ccc(Cl)cc1	41.9	–	·	26.8	–	27.9
COc1ccc(/C=C2\CCCC3C2=NN(C(=O)c2ccco2)C3c2ccc(OC)c(OC)c2)cc1OC (centres undefined)	–	–	–	–	–	–
O=C(Nc1ccc2c(c1)Cc1ccccc1-2)c1ccncc1	–	18.4	–	–	–	–
Cc1ccc(NC(=O)Nc2ccon2)cc1	–	–	–	–	–	·
O=C(NNC(=O)c1ccccc1OCc1ccc(F)cc1)c1ccccc1O	–	22.9	–	–	–	·
CSc1cc(C)n(-c2ccccc2)c(=S)c1C(C)=O	–	12.2	–	–	–	–
C[C@H](CO)N1C[C@H](C)[C@@H](CN(C)S(=O)(=O)c2cn(C)cn2)Oc2c(NC(=O)Nc3ccc(C(F)(F)F)cc3)cccc2C1=O	–	–	–	–	–	–
COc1cc(-c2nc3ccccn3c2N=Cc2cc(OC)c(OC)c(OC)c2)ccc1O	·	·	–	·	·	·
COc1ccc(OC)c(-c2cc(C(=O)Nc3c(C)nn(Cc4ccccc4Cl)c3C)no2)c1	–	–	–	–	–	–
Clc1ccc(N=c2ssnc2Cl)cc1	–	14	–	–	–	–
Cc1cccc(-n2c(C)cc(/C=C3\NC(=O)NC3=O)c2C)c1	–	–	–	–	–	–
O=[N+]([O-])c1ccc(/C=N/Nc2ccnc3cc(Cl)ccc23)o1	–	17	·	–	–	28
O=C1c2cccc3cc([N+](=O)[O-])cc(c23)C(=O)N1N=Cc1ccc(O)cc1O	·	·	–	·	·	·
CC(C)NC(=O)c1sc(=S)n2c1[nH]c(=O)c1ccc(C(=O)NCCc3ccc(Cl)cc3)cc12	–	–	–	–	–	–
Cc1ccc(NC(=O)c2cc(S(=O)(=O)NCCC3=CCCCC3)ccc2F)cc1F	–	17	–	–	–	–
O=C(N/N=C/c1ccc(OCc2ccccc2)cc1)c1cccs1	–	21.4	·	–	–	–
Nc1nn2cc(-c3ccc(Br)cc3)nc2c2ccccc12	–	27	·	–	–	–
COC(=O)c1cc(C#N)c(SCc2ccccc2)nc1C	–	–	–	–	–	–
CCOc1ccc(CC(=O)NN=Cc2cccnc2)cc1	·	·	–	·	·	·
CC(=O)c1ccc(NC(=O)COC(=O)Cc2ccsc2)cc1	–	–	·	–	–	–
O=C(O)c1ccccc1-c1ccccc1C(=O)Nc1ccc2c(c1)CCC2	–	–	–	–	–	–
O=C(/C=C/c1c[nH]c2ccccc12)c1cccc2ccccc12	–	28	–	–	–	–
Cc1csc(NC(=O)CSc2sc3c(O)cc(=O)[nH]c3c2C#N)n1	37.3	–	–	–	–	33.2
FC(F)Sc1ccc(N=C2NN=C(c3ccc4c(c3)OCCO4)CS2)cc1	–	15	–	–	–	–
SMILES	PAFAH2 FP inh	GRIN3A LBD mod	UCH37 inh	PAFAH1B3 FP inh	PAFAH1B2 FP inh	pPAFAH FP inh
CC1=NN(/C(=N/c2nnc(C)s2)Nc2ccc(C(C)(C)C)cc2)[C@H](c2ccc(C)cc2)S1	·	·	–	·	·	·
Cc1ccc(NS(=O)(=O)c2ccc(C(=O)N3CCN(c4ccccn4)CC3)cc2)cc1	–	–	·	–	–	25.3
O=C1NCCCC1C(=O)NN=Cc1ccc(Cl)cc1 (centres undefined)	·	·	–	·	·	·
Nc1c(NCCCN2CCOCC2)c2ccccc2oc1=O	–	11.1	–	–	–	–
Cn1c(=O)[nH]c(=O)c2c1nc(Br)n2CC=NNC(=O)c1ccccc1	·	·	–	·	·	·
CCCN(CCC)CCCNC(=O)c1cc2c(=O)[nH]c3ccccc3c2n1C	–	–	–	–	–	–
O=C(O)c1ccc(Cl)c2c1C1C=CCC1C(c1ccccn1)N2 (centres undefined)	·	·	·	·	·	58
CC(=NNC(=S)NC(C)C)c1cccc([N+](=O)[O-])c1	·	·	–	·	·	·
COc1cc(C(=O)Oc2cccc(C=NNC(=O)c3cccnc3)c2)cc(OC)c1OC	·	·	–	·	·	·
CCC(C)(C)n1nnnc1C(c1cc2ccc(OC)cc2[nH]c1=O)N1CCc2ccccc2C1 (centres undefined)	–	–	–	–	–	–
COc1ccc(Cl)cc1C=CC=NNS(=O)(=O)c1ccc(C)cc1	–	20	·	–	–	·
COCC(=O)n1nc(-c2ccccc2)nc1NCc1ccc(F)cc1	–	12.7	–	–	–	–
CCCN(C(=O)Cc1nc(N)n[nH]1)C1(C(=O)Nc2ccccc2C)CCCCC1	–	–	25	–	–	–
C(=Nn1cnnc1)c1cccc(Oc2ccccc2)c1	·	·	–	·	·	·
O=S(=O)(c1ccccc1)C(C=NO)/C=C/c1ccccc1 (centres undefined)	·	·	–	·	·	·
O=C(CSc1nnc2c(n1)[nH]c1ccc(F)cc12)N1CCOCC1	–	–	–	–	–	–
Oc1ccc(Cl)cc1-c1cc(-c2cccc(Br)c2)n[nH]1	–	31	–	–	–	–
Cc1no[n+]([O-])c1COc1cccc(C=NNc2nncn2N)c1	·	·	–	·	·	·
O=c1[nH]c2ccccc2nc1-c1c[nH]c2ccccc12	–	39.0	–	–	–	–
COc1cccc(C(=O)OCC(=O)N2CCc3ccccc3C2)c1OC	·	–	–	·	·	–
NC(Cc1nc(-c2ccc(Cl)cc2)cs1)=NO	·	·	–	·	·	·
COCC(=O)OCC(=O)N1N=C(c2ccc(Cl)cc2)CC1c1ccco1 (centres undefined)	–	–	–	–	–	–
COc1cc(C=NNC(=O)c2ccncc2)ccc1OCc1cnc(Cl)s1	·	·	–	·	·	·
COc1ccc(NC(=O)c2cc(-c3ccc(C)c(C)c3O)n[nH]2)cc1Cl	–	25	–	–	–	–
S=C(N/N=C/c1ccc(Cl)c(Cl)c1)Nc1ccccc1Cl	–	38	·	–	–	–
SMILES	PAFAH2 FP inh	GRIN3A LBD mod	UCH37 inh	PAFAH1B3 FP inh	PAFAH1B2 FP inh	pPAFAH FP inh
CC(=NNC(=O)c1cccs1)c1ccc(N2CCOCC2)cc1	·	·	–	·	·	·
COc1ccc2c(c1)c1ccc3c(c1n2C)C(=O)C=CC3=O	36	–	–	31	45	·
C=CCOc1c(Br)cc(C=NNC(N)=O)cc1OC	·	·	–	·	·	·
Cc1ccc(C=NNC(=O)C2COc3ccccc3O2)s1 (centres undefined)	·	·	–	·	·	·
Cc1ccc(N2C(=O)CSC2=NC(=S)Nc2ccccc2)cc1	·	·	–	·	·	·
O=C(NNC(=O)c1ccccc1OCc1ccccc1)c1ccccc1F	–	10.3	–	–	–	–
Cc1nc2ccc(NC(=O)c3cc([N+](=O)[O-])cc([N+](=O)[O-])c3Cl)cc2s1	–	18	–	–	–	–
COc1ccc(NS(=O)(=O)c2cccc(C(=O)NNC(=O)c3cc(S(N)(=O)=O)ccc3OC)c2)cc1	–	–	–	–	–	24.8
Cc1ccc(CCNC(=O)C2CCCN(S(=O)(=O)c3c(C)noc3C)C2)cc1 (centres undefined)	–	–	–	–	27.3	–

From PubChem
